Results from publication PMC10883201 (Nature, 2023).
≈ marks a conversion by molar mass, not a printed value.

How the values were obtained:
[1] = system: C. albicans SN250; assay: Erg extraction experiment; type: cell-based, Candida albicans; details: C. albicans SN250, compound at 5 μM
[2] = ITC, Erg-containing LUVs; AmB–Erg binding data reported earlier; cited from earlier work
[3] = system: Candida krusei; assay: MIC assay; type: cell-based
[4] = system: Aspergillus fumigatus 91; assay: MIC assay; type: cell-based
[5] = ITC with Erg-containing large unilamellar vesicles; type: binding; details: ITC heat exchange
[6] = ITC with Chol-containing large unilamellar vesicles; type: binding; details: ITC heat exchange
[7] = system: primary human renal proximal tubule epithelial cells; assay: Cell viability assay; type: cell-based; details: up to highest concentration tested 50 μM
[8] = system: human red blood cells; assay: Red blood cell lysis / permeabilization; type: cell-based; details: up to highest concentration tested 500 μM
[9] = system: K562 cells; assay: Cell viability assay; type: cell-based, human; details: up to highest concentration tested 50 μM
Summary of the method: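 Suspension cells grown in complete IMDM with FBS and Pen-Strep at 37 °C, 5% CO2. Without trypsinization, suspension was adjusted to 12.5 × 10^5 cells ml−1 and held 3 h at 37 °C before compound. Exposure was 0.5–50 μM final in 1% DMSO, with DMSO and puromycin controls, for 24 h. Viability was by alamarBlue fluorescence after 3 h (ex 537/em 585 nm). Triplicate; average of three experiments.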

[10] = system: HepG2 liver cells; assay: Cell viability assay; type: cell-based, human; details: up to highest concentration tested 50 μM
Summary of the method: (§1)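 Cells grown in complete MEM with FBS, Pen-Strep and non-essential amino acids at 37 °C, 5% CO2. Trypsinized cells were adjusted to 5 × 10^5 cells ml−1, seeded at 10^4 cells per well, and held 3 h at 37 °C. Compound was then added at 0.5–50 μM final in 1% DMSO, with DMSO and puromycin controls, for 24 h. alamarBlue was read after 3 h (ex 537/em 585 nm). Triplicate; average of three experiments.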

[11] = system: H9c2 myocardial cells; assay: Cell viability assay; type: cell-based, rat; details: up to highest concentration tested 50 μM
Summary of the method: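 Rat myocardial cells maintained in complete DMEM with FBS, Pen-Strep and non-essential amino acids, 37 °C, 5% CO2. After trypsinization, cells at 5 × 10^5 cells ml−1 were seeded at […] and rested 3 h. Compound was given at 0.5–50 μM final (1% DMSO) for 24 h, with DMSO and puromycin controls. alamarBlue was added 3 h, then fluorescence read at 537/585 nm. Triplicate; mean of three experiments.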

[12] = system: SH-SY5Y neural cells; assay: Cell viability assay; type: cell-based, human; details: up to highest concentration tested 50 μM
Summary of the method: as §1

[13] = Renal toxicity in mice, 24 h post single IV dose; type: in vivo, female CD-1 mice
[14] = Solution stability in PBS buffer; type: physicochemical; details: PBS buffer at pH 6

| Structure (SMILES) | T50% (time required for 50% Erg extraction) [1] [h] | ΔΔHErg (ΔHsterol – ΔHsterol-free) [2] [µcal] | MIC [3] [µM] | MIC [4] [µM] | Erg binding [5] | Chol binding [6] | toxicity [7] | toxicity [8] | toxicity [9] | toxicity [10] | toxicity [11] | toxicity [12] | kidney injury biomarkers ([13]; 24 h after single IV 45 mg/kg dose) | renal biomarkers ([13]; doses of ≥45 mg kg^−1, single IV, 24 h, 1:2 deoxycholate formulation) | solution stability [14] |
| --- | --- | --- | --- | --- | --- | --- | --- | --- | --- | --- | --- | --- | --- | --- | --- |
| C[C@@H]1[C@H](O)[C@@H](C)/C=C/C=C/C=C/C=C/C=C/C=C/C=C/[C@H](O[C@@H]2O[C@H](C)[C@@H](O)[C@H](N)[C@@H]2O)C[C@@H]2O[C@](O)(C[C@@H](O)C[C@@H](O)[C@H](O)CC[C@@H](O)C[C@@H](O)CC(=O)O[C@H]1C)C[C@H](O)[C@H]2C(=O)O [AmB, amphotericin B, reference compound] | 0.92 | -42.4 ± 11.2 |  |  |  |  |  |  |  |  |  |  |  |  |  |
| C[C@@H]1[C@H](O)[C@@H](C)/C=C/C=C/C=C/C=C/C=C/C=C/C=C/[C@H](O[C@@H]2O[C@H](C)[C@@H](O)[C@H](N)[C@H]2O)C[C@@H]2O[C@](O)(C[C@@H](O)C[C@@H](O)[C@H](O)CC[C@@H](O)C[C@@H](O)CC(=O)O[C@H]1C)C[C@H](O)[C@H]2C(=O)O [C2′epiAmB] | 2.75 |  | 1 (≈ 0.924 µg/mL) | > 32 | retained, albeit diminished, capacity to bind Erg | no binding | no toxicity | no toxicity | no toxicity | no toxicity | no toxicity | no toxicity | do not elevate kidney injury biomarkers | no elevation of renal biomarkers |  |
| CC1C=CC=CC=CC=CC=CC=CC=CC(OC2CC(N)C(O)C(C)O2)CC2OC(O)(CC(O)CC(O)C(O)CCC(O)CC(O)CC(=O)OC(C)C(C)C1O)CC(O)C2C(=O)O (stereo not shown) [C2′deOAmB] |  |  |  |  |  |  |  |  |  |  |  |  |  |  | unstable |
